Laboratory results reported in ChEMBL document CHEMBL5058577, “EUbOPEN Chemogenomics Library 2 (Multiplex)” (2022).

Tested on: HEK-293T
Assay: Multiplex assay against HEK293T
Assay type: toxicity, cell-based
Details: human
How it was run: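 Four dyes were applied at seeding to live cells: Hoechst33342, BioTracker Green Microtubule Cytoskeleton Dye, MitoTracker Red and Annexin V Alexa Fluor 680. Imaging after compound addition used a CQ1 microscope at 37°C and 5% CO2. CellPathfinder machine-learning gating then sorted cells into Hoechst high-intensity objects or normal cells, normal cells into healthy, pyknosed or fragmented nuclei, and pyknosed cells into mitotic or apoptotic, with tubulin, mitochondrial-mass and membrane-permeability phenotypes given as per cents of healthy-nucleus cells.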

[1] = 12 h, 1 µM, compound concentration 1 uM, replicate 1
[2] = 12 h, 1 µM, compound concentration 1 uM, replicate 2
[3] = 12 h, 10 µM, compound concentration 10 uM, replicate 1
[4] = 12 h, 10 µM, compound concentration 10 uM, replicate 2
[5] = 24 h, 1 µM, compound concentration 1 uM, replicate 1
[6] = 24 h, 1 µM, compound concentration 1 uM, replicate 2
[7] = 24 h, 10 µM, compound concentration 10 uM, replicate 1
[8] = 24 h, 10 µM, compound concentration 10 uM, replicate 2
[9] = 48 h, 1 µM, compound concentration 1 uM, replicate 1
[10] = 48 h, 1 µM, compound concentration 1 uM, replicate 2
[11] = 48 h, 10 µM, compound concentration 10 uM, replicate 1
[12] = 48 h, 10 µM, compound concentration 10 uM, replicate 2

Nc1nc(CC(=O)Nc2ccc(CCNC[C@H](O)c3ccccc3)cc2)cs1 [MIRABEGRON]
Population Apoptotic (%) [1]: 22% | Population Fragmented Nuclei (%) [1]: 5% | Population Healthy Nuclei (%) [1]: 84% | Population Hoechst High Intensity Objects (%) [1]: 5% | Population Membrane Permeable-Phenotype (%) [1]: 0% | Population Mitochondria Different-Phenotype (%) [1]: 45% | Population Mitotic Cells (%) [1]: 77% | Population Normal (%) [1]: 94% | Population Pyknosed Nuclei (%) [1]: 10% | Population Tubulin-Different-Phenotype (%) [1]: 19% | Total Cell Count [1]: 455 | Population Apoptotic (%) [2]: 55% | Population Fragmented Nuclei (%) [2]: 8% | Population Healthy Nuclei (%) [2]: 80% | Population Mitochondria Different-Phenotype (%) [2]: 56% | Population Mitotic Cells (%) [2]: 44% | Population Pyknosed Nuclei (%) [2]: 11% | Total Cell Count [2]: 332 | Population Apoptotic (%) [3]: 32% | Population Fragmented Nuclei (%) [3]: 5% | Population Healthy Nuclei (%) [3]: 77% | Population Hoechst High Intensity Objects (%) [3]: 7% | Population Membrane Permeable-Phenotype (%) [3]: 0% | Population Mitochondria Different-Phenotype (%) [3]: 51% | Population Mitotic Cells (%) [3]: 67% | Population Normal (%) [3]: 92% | Population Pyknosed Nuclei (%) [3]: 17% | Population Tubulin-Different-Phenotype (%) [3]: 41% | Total Cell Count [3]: 423 | Population Apoptotic (%) [4]: 44% | Population Fragmented Nuclei (%) [4]: 11% | Population Healthy Nuclei (%) [4]: 74% | Population Hoechst High Intensity Objects (%) [4]: 8% | Population Mitochondria Different-Phenotype (%) [4]: 64% | Population Mitotic Cells (%) [4]: 56% | Population Normal (%) [4]: 91% | Population Pyknosed Nuclei (%) [4]: 14% | Population Tubulin-Different-Phenotype (%) [4]: 29% | Total Cell Count [4]: 388 | Population Apoptotic (%) [5]: 28% | Population Fragmented Nuclei (%) [5]: 10% | Population Healthy Nuclei (%) [5]: 80% | Population Hoechst High Intensity Objects (%) [5]: 2% | Population Membrane Permeable-Phenotype (%) [5]: 0% | Population Mitochondria Different-Phenotype (%) [5]: 30% | Population Mitotic Cells (%) [5]: 71% | Population Normal (%) [5]: 97% | Population Pyknosed Nuclei (%) [5]: 9% | Population Tubulin-Different-Phenotype (%) [5]: 14% | Total Cell Count [5]: 635 | Population Apoptotic (%) [6]: 27% | Population Fragmented Nuclei (%) [6]: 8% | Population Healthy Nuclei (%) [6]: 83% | Population Hoechst High Intensity Objects (%) [6]: 3% | Population Mitochondria Different-Phenotype (%) [6]: 41% | Population Mitotic Cells (%) [6]: 72% | Population Normal (%) [6]: 96% | Population Pyknosed Nuclei (%) [6]: 7% | Population Tubulin-Different-Phenotype (%) [6]: 13% | Total Cell Count [6]: 390 | Population Apoptotic (%) [7]: 31% | Population Fragmented Nuclei (%) [7]: 8% | Population Healthy Nuclei (%) [7]: 77% | Population Hoechst High Intensity Objects (%) [7]: 4% | Population Membrane Permeable-Phenotype (%) [7]: 0% | Population Mitochondria Different-Phenotype (%) [7]: 32% | Population Mitotic Cells (%) [7]: 68% | Population Normal (%) [7]: 95% | Population Pyknosed Nuclei (%) [7]: 13% | Population Tubulin-Different-Phenotype (%) [7]: 23% | Total Cell Count [7]: 552 | Population Apoptotic (%) [8]: 35% | Population Fragmented Nuclei (%) [8]: 9% | Population Healthy Nuclei (%) [8]: 82% | Population Hoechst High Intensity Objects (%) [8]: 5% | Population Mitochondria Different-Phenotype (%) [8]: 49% | Population Mitotic Cells (%) [8]: 64% | Population Normal (%) [8]: 94% | Population Pyknosed Nuclei (%) [8]: 7% | Total Cell Count [8]: 524 | Population Apoptotic (%) [9]: 18% | Population Fragmented Nuclei (%) [9]: 13% | Population Healthy Nuclei (%) [9]: 80% | Population Hoechst High Intensity Objects (%) [9]: 1% | Population Membrane Permeable-Phenotype (%) [9]: 1% | Population Mitochondria Different-Phenotype (%) [9]: 14% | Population Mitotic Cells (%) [9]: 81% | Population Normal (%) [9]: 98% | Population Pyknosed Nuclei (%) [9]: 5% | Population Tubulin-Different-Phenotype (%) [9]: 10% | Total Cell Count [9]: 1141 | Population Apoptotic (%) [10]: 28% | Population Fragmented Nuclei (%) [10]: 17% | Population Healthy Nuclei (%) [10]: 76% | Population Hoechst High Intensity Objects (%) [10]: 0% | Population Mitochondria Different-Phenotype (%) [10]: 21% | Population Mitotic Cells (%) [10]: 71% | Population Normal (%) [10]: 99% | Total Cell Count [10]: 662 | Population Apoptotic (%) [11]: 26% | Population Fragmented Nuclei (%) [11]: 12% | Population Healthy Nuclei (%) [11]: 78% | Population Hoechst High Intensity Objects (%) [11]: 3% | Population Membrane Permeable-Phenotype (%) [11]: 0% | Population Mitochondria Different-Phenotype (%) [11]: 25% | Population Mitotic Cells (%) [11]: 73% | Population Normal (%) [11]: 96% | Population Pyknosed Nuclei (%) [11]: 8% | Population Tubulin-Different-Phenotype (%) [11]: 16% | Total Cell Count [11]: 818 | Population Apoptotic (%) [12]: 28% | Population Healthy Nuclei (%) [12]: 80% | Population Hoechst High Intensity Objects (%) [12]: 2% | Population Mitochondria Different-Phenotype (%) [12]: 30% | Population Mitotic Cells (%) [12]: 71% | Population Normal (%) [12]: 97% | Population Pyknosed Nuclei (%) [12]: 6% | Population Tubulin-Different-Phenotype (%) [12]: 15% | Total Cell Count [12]: 750

COc1ccc2c(c1OCc1ccccc1)C[C@@H](C(=O)O)N(C(=O)C(c1ccccc1)c1ccccc1)C2 [OLODANRIGAN]
Population Apoptotic (%) [1]: 39% | Population Fragmented Nuclei (%) [1]: 6% | Population Healthy Nuclei (%) [1]: 82% | Population Hoechst High Intensity Objects (%) [1]: 7% | Population Membrane Permeable-Phenotype (%) [1]: 0% | Population Mitochondria Different-Phenotype (%) [1]: 44% | Population Mitotic Cells (%) [1]: 60% | Population Normal (%) [1]: 92% | Population Pyknosed Nuclei (%) [1]: 11% | Population Tubulin-Different-Phenotype (%) [1]: 21% | Total Cell Count [1]: 419 | Population Apoptotic (%) [2]: 43% | Population Fragmented Nuclei (%) [2]: 7% | Population Healthy Nuclei (%) [2]: 81% | Population Mitochondria Different-Phenotype (%) [2]: 48% | Population Mitotic Cells (%) [2]: 56% | Population Pyknosed Nuclei (%) [2]: 10% | Population Tubulin-Different-Phenotype (%) [2]: 17% | Total Cell Count [2]: 409 | Population Apoptotic (%) [3]: 45% | Population Fragmented Nuclei (%) [3]: 6% | Population Healthy Nuclei (%) [3]: 81% | Population Hoechst High Intensity Objects (%) [3]: 6% | Population Membrane Permeable-Phenotype (%) [3]: 0% | Population Mitochondria Different-Phenotype (%) [3]: 42% | Population Mitotic Cells (%) [3]: 54% | Population Normal (%) [3]: 93% | Population Pyknosed Nuclei (%) [3]: 12% | Population Tubulin-Different-Phenotype (%) [3]: 35% | Total Cell Count [3]: 389 | Population Apoptotic (%) [4]: 44% | Population Fragmented Nuclei (%) [4]: 4% | Population Healthy Nuclei (%) [4]: 83% | Population Hoechst High Intensity Objects (%) [4]: 3% | Population Mitochondria Different-Phenotype (%) [4]: 58% | Population Mitotic Cells (%) [4]: 55% | Population Normal (%) [4]: 96% | Population Tubulin-Different-Phenotype (%) [4]: 27% | Total Cell Count [4]: 368 | Population Apoptotic (%) [5]: 46% | Population Fragmented Nuclei (%) [5]: 11% | Population Healthy Nuclei (%) [5]: 78% | Population Hoechst High Intensity Objects (%) [5]: 3% | Population Membrane Permeable-Phenotype (%) [5]: 0% | Population Mitochondria Different-Phenotype (%) [5]: 24% | Population Mitotic Cells (%) [5]: 53% | Population Normal (%) [5]: 96% | Population Pyknosed Nuclei (%) [5]: 10% | Population Tubulin-Different-Phenotype (%) [5]: 15% | Total Cell Count [5]: 614 | Population Apoptotic (%) [6]: 19% | Population Fragmented Nuclei (%) [6]: 10% | Population Healthy Nuclei (%) [6]: 81% | Population Hoechst High Intensity Objects (%) [6]: 6% | Population Membrane Permeable-Phenotype (%) [6]: 1% | Population Mitochondria Different-Phenotype (%) [6]: 30% | Population Mitotic Cells (%) [6]: 80% | Population Normal (%) [6]: 93% | Population Pyknosed Nuclei (%) [6]: 8% | Population Tubulin-Different-Phenotype (%) [6]: 14% | Total Cell Count [6]: 521 | Population Apoptotic (%) [7]: 40% | Population Fragmented Nuclei (%) [7]: 7% | Population Healthy Nuclei (%) [7]: 78% | Population Hoechst High Intensity Objects (%) [7]: 6% | Population Membrane Permeable-Phenotype (%) [7]: 0% | Population Mitochondria Different-Phenotype (%) [7]: 34% | Population Mitotic Cells (%) [7]: 59% | Population Normal (%) [7]: 93% | Population Pyknosed Nuclei (%) [7]: 13% | Population Tubulin-Different-Phenotype (%) [7]: 32% | Total Cell Count [7]: 456 | Population Apoptotic (%) [8]: 43% | Population Fragmented Nuclei (%) [8]: 10% | Population Healthy Nuclei (%) [8]: 79% | Population Mitochondria Different-Phenotype (%) [8]: 57% | Population Mitotic Cells (%) [8]: 56% | Population Pyknosed Nuclei (%) [8]: 9% | Population Tubulin-Different-Phenotype (%) [8]: 28% | Total Cell Count [8]: 414 | Population Apoptotic (%) [9]: 26% | Population Fragmented Nuclei (%) [9]: 13% | Population Healthy Nuclei (%) [9]: 80% | Population Hoechst High Intensity Objects (%) [9]: 2% | Population Membrane Permeable-Phenotype (%) [9]: 0% | Population Mitochondria Different-Phenotype (%) [9]: 15% | Population Mitotic Cells (%) [9]: 73% | Population Normal (%) [9]: 97% | Population Pyknosed Nuclei (%) [9]: 5% | Population Tubulin-Different-Phenotype (%) [9]: 11% | Total Cell Count [9]: 1083 | Population Apoptotic (%) [10]: 22% | Population Fragmented Nuclei (%) [10]: 15% | Population Healthy Nuclei (%) [10]: 79% | Population Mitochondria Different-Phenotype (%) [10]: 18% | Population Mitotic Cells (%) [10]: 77% | Population Tubulin-Different-Phenotype (%) [10]: 10% | Total Cell Count [10]: 818 | Population Apoptotic (%) [11]: 32% | Population Fragmented Nuclei (%) [11]: 12% | Population Healthy Nuclei (%) [11]: 78% | Population Hoechst High Intensity Objects (%) [11]: 5% | Population Membrane Permeable-Phenotype (%) [11]: 0% | Population Mitochondria Different-Phenotype (%) [11]: 22% | Population Mitotic Cells (%) [11]: 67% | Population Normal (%) [11]: 94% | Population Pyknosed Nuclei (%) [11]: 8% | Population Tubulin-Different-Phenotype (%) [11]: 15% | Total Cell Count [11]: 659 | Population Apoptotic (%) [12]: 39% | Population Healthy Nuclei (%) [12]: 80% | Population Hoechst High Intensity Objects (%) [12]: 6% | Population Mitochondria Different-Phenotype (%) [12]: 32% | Population Mitotic Cells (%) [12]: 60% | Population Normal (%) [12]: 93% | Population Pyknosed Nuclei (%) [12]: 7% | Population Tubulin-Different-Phenotype (%) [12]: 18% | Total Cell Count [12]: 534
